ChEMBL document CHEMBL2331168, “Anticonvulsant evaluation of aminoalkanol derivatives of 2- and 4-methylxanthone” (Bioorg Med Chem, 2013)
The source made the active and inactive calls.

Columns and labels:
Mus musculus [1] = assay: Anticonvulsant activity in albino mouse assessed as protection against maximal electroshock-induced seizures at 100 mg/kg, ip after 4 hrs; assay type: functional, organism-based; set-up: dose 100 mg/kg
Method in brief: (§1)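 Male albino mice (Carworth Farms No. 1) were given the compound ip as a suspension in 0.5% methylcellulose at 3–300 mg/kg. MES testing was at 0.5 and 4 h, sometimes also at 0.25 and 1 h. Current was 60 Hz, 50 mA, 0.2 s via corneal electrodes, with saline eye drops. Protection meant no hindlimb tonic extension, scored as protected/tested.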

Rattus norvegicus [2] = assay: Neurotoxicity in Sprague-Dawley rat assessed as minimal motor impairment at 30 mg/kg, po after 2 hrs by rotorod test; details: in vivo
Mus musculus [3] = organism: Mus musculus; assay: Protective index, ratio TD50 for albino mouse to ED50 for albino mouse by maximal electroshock-induced seizure test after 0.5 hrs; assay type: functional
Method in brief: (§2)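 Protective index was calculated as mouse ip TD50 (rotorod) divided by mouse ip MES ED50, both obtained by quantitative dose-response testing at the stated post-dose time.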

Rattus norvegicus [4] = assay: Anticonvulsant activity in Sprague-Dawley rat assessed as protection against maximal electroshock-induced seizures at 30 mg/kg, po after 1 hr; assay type: functional, organism-based; set-up: dose 30 mg/kg
Method in brief: (§3)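 Male Sprague-Dawley rats dosed orally at 30 mg/kg and tested at 0.25, 0.5, 1, 2 and 4 h. Seizures were induced by 60 Hz alternating current at 150 mA for 0.2 s through corneal electrodes, after a drop of 0.9% NaCl in each eye. Protection meant abolition of hindlimb tonic extension. Reported as protected/tested, usually 4 rats per time point.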

Mus musculus [5] = assay: Anticonvulsant activity in albino mouse assessed as protection against subcutaneous pentetrazole-induced seizures at 30 mg/kg, ip after 0.5 hrs; assay type: functional, organism-based; set-up: dose 30 mg/kg
Method in brief: (§4)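 Male albino mice (Carworth Farms No. 1) received compound ip in 0.5% methylcellulose, then pentetrazole 85 mg/kg sc in 0.9% NaCl at 0.5 or 4 h. Mice were watched for at least 30 min. Protection meant no threshold seizure, defined as a single clonic spasm lasting at least 5 s. Scored as protected/tested.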

Mus musculus [6] = assay: Anticonvulsant activity in albino mouse assessed as protection against maximal electroshock-induced seizures at 30 mg/kg, ip after 4 hrs; assay type: functional, organism-based; set-up: dose 30 mg/kg; method in brief: as §1
Rattus norvegicus [7] = assay: Neurotoxicity in Sprague-Dawley rat assessed as minimal motor impairment at 30 mg/kg, po after 0.5 hrs by rotorod test; details: in vivo
Rattus norvegicus [8] = assay: Neurotoxicity in Sprague-Dawley rat assessed as minimal motor impairment at 30 mg/kg, po after 0.25 hrs by rotorod test; details: in vivo
Mus musculus [9] = assay: Anticonvulsant activity in albino mouse assessed as protection against subcutaneous pentetrazole-induced seizures at 300 mg/kg, ip after 4 hrs; assay type: functional, organism-based; set-up: dose 300 mg/kg; method in brief: as §4
Mus musculus [10] = assay: Anticonvulsant activity in albino mouse assessed as protection against subcutaneous pentetrazole-induced seizures at 100 mg/kg, ip after 0.5 hrs; assay type: functional, organism-based; set-up: dose 100 mg/kg; method in brief: as §4
Mus musculus [11] = assay: Anticonvulsant activity in albino mouse assessed as protection against maximal electroshock-induced seizures at 300 mg/kg, ip after 0.5 hrs; assay type: functional, organism-based; set-up: dose 300 mg/kg; method in brief: as §1
Mus musculus [12] = assay: Anticonvulsant activity in albino mouse assessed as protection against maximal electroshock-induced seizures at 300 mg/kg, ip after 4 hrs; assay type: functional, organism-based; set-up: dose 300 mg/kg; method in brief: as §1
Mus musculus [13] = assay: Anticonvulsant activity in albino mouse assessed as protection against maximal electroshock-induced seizures at 100 mg/kg, ip after 0.5 hrs; assay type: functional, organism-based; set-up: dose 100 mg/kg; method in brief: as §1
Mus musculus [14] = assay: Anticonvulsant activity in albino mouse assessed as protection against subcutaneous pentetrazole-induced seizures at 30 mg/kg, ip after 4 hrs; assay type: functional, organism-based; set-up: dose 30 mg/kg; method in brief: as §4
Mus musculus [15] = assay: Anticonvulsant activity in ip dosed albino mouse assessed as protection against subcutaneous pentetrazole-induced seizures after 0.5 hrs; assay type: functional
Mus musculus [16] = assay: Neurotoxicity in albino mouse assessed as minimal motor impairment at 30 mg/kg, ip after 0.5 hrs by rotorod test; assay type: toxicity, organism-based; set-up: dose 30 mg/kg, route intraperitoneal; details: in vivo
Method in brief: (§5)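 Male albino mice (Carworth Farms No. 1) were dosed ip with suspensions in 0.5% methylcellulose and put on a 1 in. knurled rod rotating at 6 rpm at set times after dosing. Neurotoxicity meant failure to stay on the rod for at least 1 min in each of three trials. Scored as impaired/tested.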

Mus musculus [17] = assay: Anticonvulsant activity in albino mouse assessed as protection against subcutaneous pentetrazole-induced seizures at 100 mg/kg, ip after 4 hrs; assay type: functional, organism-based; set-up: dose 100 mg/kg; method in brief: as §4
Mus musculus [18] = assay: Anticonvulsant activity in albino mouse assessed as protection against maximal electroshock-induced seizures at 30 mg/kg, ip after 0.5 hrs; assay type: functional, organism-based; set-up: dose 30 mg/kg; method in brief: as §1
Mus musculus [19] = assay: Neurotoxicity in albino mouse assessed as minimal motor impairment at 100 mg/kg, ip after 0.5 hrs by rotorod test; assay type: toxicity, organism-based; set-up: dose 100 mg/kg, route intraperitoneal; details: in vivo; method in brief: as §5
Mus musculus [20] = assay: Neurotoxicity in albino mouse assessed as minimal motor impairment at 100 mg/kg, ip after 4 hrs by rotorod test; assay type: toxicity, organism-based; set-up: dose 100 mg/kg, route intraperitoneal; details: in vivo; method in brief: as §5
Mus musculus [21] = assay: Neurotoxicity in albino mouse assessed as minimal motor impairment at 30 mg/kg, ip after 4 hrs by rotorod test; assay type: toxicity, organism-based; set-up: dose 30 mg/kg, route intraperitoneal; details: in vivo; method in brief: as §5
Rattus norvegicus [22] = assay: Neurotoxicity in Sprague-Dawley rat assessed as minimal motor impairment at 30 mg/kg, po after 1 hr by rotorod test; details: in vivo
Mus musculus [23] = assay: Protective index, ratio TD50 for albino mouse to ED50 for albino mouse by subcutaneous pentetrazole-induced seizure test after 0.5 hrs; assay type: functional
Mus musculus [24] = assay: Anticonvulsant activity in albino mouse assessed as protection against subcutaneous pentetrazole-induced seizures at 300 mg/kg, ip after 0.5 hrs; assay type: functional, organism-based; set-up: dose 300 mg/kg; method in brief: as §4
[25] = Neurotoxicity in ip dosed albino mouse assessed as minimal motor impairment after 1 hr by rotorod test; assay type: toxicity, organism-based; details: in vivo
Method in brief: (§6)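 TD50, with 95% confidence intervals, was the ip dose causing neurotoxicity in 50% of male albino mice. Deficit was judged on the rotorod: a 1 in. knurled rod at 6 rpm, where failure to hold on for 1 min in each of three trials counted as deficit. Read at the stated time after dosing.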

Mus musculus [26] = assay: Anticonvulsant activity in ip dosed albino mouse assessed as protection against maximal electroshock-induced seizures after 0.5 hrs; assay type: functional
Method in brief: (§7)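 ED50, with 95% confidence intervals, was the ip dose protecting 50% of mice in the MES test. It was measured at the stated post-dose time in male albino mice given suspensions in 0.5% methylcellulose. MES used 60 Hz, 50 mA, 0.2 s corneal stimulation, and the endpoint was abolition of hindlimb tonic extension.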

Rattus norvegicus [27] = assay: Neurotoxicity in Sprague-Dawley rat assessed as minimal motor impairment at 30 mg/kg, po after 4 hrs by rotorod test; details: in vivo
Mus musculus [28] = assay: Protective index, ratio TD50 for albino mouse to ED50 for albino mouse by subcutaneous pentetrazole-induced seizure test after 1 hr; assay type: functional
Rattus norvegicus [29] = assay: Anticonvulsant activity in Sprague-Dawley rat assessed as protection against maximal electroshock-induced seizures at 30 mg/kg, po after 0.5 hrs; assay type: functional, organism-based; set-up: dose 30 mg/kg; method in brief: as §3
Mus musculus [30] = assay: Anticonvulsant activity in ip dosed albino mouse assessed as protection against maximal electroshock-induced seizures after 1 hr; assay type: functional; method in brief: as §7
Mus musculus [31] = assay: Neurotoxicity in albino mouse assessed as minimal motor impairment at 300 mg/kg, ip after 4 hrs by rotorod test; assay type: toxicity, organism-based; set-up: dose 300 mg/kg, route intraperitoneal; details: in vivo; method in brief: as §5
Mus musculus [32] = organism: Mus musculus; assay: Protective index, ratio TD50 for albino mouse to ED50 for albino mouse by maximal electroshock-induced seizure test after 1 hr; assay type: functional; method in brief: as §2
Rattus norvegicus [33] = assay: Anticonvulsant activity in Sprague-Dawley rat assessed as protection against maximal electroshock-induced seizures at 30 mg/kg, po after 2 hrs; assay type: functional, organism-based; set-up: dose 30 mg/kg; method in brief: as §3
Rattus norvegicus [34] = assay: Anticonvulsant activity in Sprague-Dawley rat assessed as protection against maximal electroshock-induced seizures at 30 mg/kg, po after 0.25 hrs; assay type: functional, organism-based; set-up: dose 30 mg/kg; method in brief: as §3
Mus musculus [35] = assay: Anticonvulsant activity in ip dosed albino mouse assessed as protection against subcutaneous pentetrazole-induced seizures after 1 hr; assay type: functional
Mus musculus [36] = assay: Anticonvulsant activity in ip dosed albino mouse assessed as protection against subcutaneous pentetrazole-induced seizures after 2 hrs; assay type: functional
Rattus norvegicus [37] = assay: Anticonvulsant activity in Sprague-Dawley rat assessed as protection against maximal electroshock-induced seizures at 30 mg/kg, po after 4 hrs; assay type: functional, organism-based; set-up: dose 30 mg/kg; method in brief: as §3
[38] = Neurotoxicity in ip dosed albino mouse assessed as minimal motor impairment after 2 hrs by rotorod test; assay type: toxicity, organism-based; details: in vivo; method in brief: as §6
Mus musculus [39] = assay: Neurotoxicity in albino mouse assessed as minimal motor impairment at 300 mg/kg, ip after 0.5 hrs by rotorod test; assay type: toxicity, organism-based; set-up: dose 300 mg/kg, route intraperitoneal; details: in vivo; method in brief: as §5
Mus musculus [40] = assay: Protective index, ratio TD50 for albino mouse to ED50 for albino mouse by subcutaneous pentetrazole-induced seizure test after 2 hrs; assay type: functional

SMILES | Activity (Mus musculus [1]) | Activity (Rattus norvegicus [2]) | Activity (Rattus norvegicus [4]) | Activity (Mus musculus [5]) | Activity (Mus musculus [6]) | Activity (Rattus norvegicus [7]) | Activity (Rattus norvegicus [8]) | Activity (Mus musculus [9]) | Activity (Mus musculus [10]) | Activity (Mus musculus [11]) | Activity (Mus musculus [12]) | Activity (Mus musculus [14]) | Activity (Mus musculus [16]) | Activity (Mus musculus [17]) | Activity (Mus musculus [18]) | Activity (Mus musculus [20]) | Activity (Mus musculus [21]) | Activity (Rattus norvegicus [22]) | Activity (Mus musculus [24]) | Activity (Rattus norvegicus [27]) | also measured
CCC(CO)NCc1ccc2oc3cc(OC)ccc3c(=O)c2c1 (racemic) | inactive | Non-toxic | inactive | inactive | inactive | Non-toxic | Non-toxic | inactive | inactive | Active | Active | inactive | Non-toxic | inactive | inactive | Non-toxic | Non-toxic | Non-toxic | inactive | Non-toxic | Ratio TD50/ED50 (Mus musculus [3]): 2.66; Activity (Mus musculus [13]): Active; ED50 (Mus musculus [15]): > 500 mg/kg; Activity (Mus musculus [19]): Non-toxic; Ratio TD50/ED50 (Mus musculus [23]): <0.43; TD50 at 1 h [25]: 213 mg/kg; ED50 (Mus musculus [26]): 80 mg/kg
CC[C@H](CO)NCc1ccc2oc3cc(OC)ccc3c(=O)c2c1 |  | Non-toxic |  | inactive | inactive | Non-toxic | Non-toxic | inactive | inactive | Active | Active | inactive | Non-toxic | inactive | inactive | Non-toxic | Non-toxic | Non-toxic | inactive | Non-toxic | Ratio TD50/ED50 (Mus musculus [28]): <1.54; Activity (Rattus norvegicus [29]): inactive; ED50 (Mus musculus [30]): 107 mg/kg; Activity (Mus musculus [31]): Non-toxic; Activity (Mus musculus [13]): Active; Ratio TD50/ED50 (Mus musculus [32]): 2.51; Activity (Rattus norvegicus [33]): inactive; Activity (Rattus norvegicus [34]): inactive; ED50 (Mus musculus [35]): > 175 mg/kg; TD50 at 1 h [25]: 269 mg/kg
C[C@@H](CO)NCc1ccc2oc3ccc(Cl)cc3c(=O)c2c1 | Active | Non-toxic | inactive | inactive | inactive | Non-toxic | Non-toxic | inactive | inactive | inactive | Active | inactive | Non-toxic | inactive | inactive | Non-toxic | Non-toxic | Non-toxic | inactive | Non-toxic | ED50 (Mus musculus [30]): 79.7 mg/kg; ED50 (Mus musculus [36]): > 375 mg/kg; Activity (Rattus norvegicus [37]): inactive; TD50 at 2 h [38]: 313 mg/kg; Activity (Mus musculus [31]): Non-toxic; Activity (Mus musculus [39]): Non-toxic; Activity (Mus musculus [19]): Non-toxic; Ratio TD50/ED50 (Mus musculus [32]): 3.93; Activity (Rattus norvegicus [33]): inactive; Ratio TD50/ED50 (Mus musculus [40]): <0.84
